Data from ChEMBL document CHEMBL2169806, “Design, synthesis, and pharmacological evaluation of N-acylhydrazones and novel conformationally constrained compounds as selective and potent orally active phosphodiesterase-4 inhibitors” (J Med Chem, 2012).
pEC50, pIC50: −log10 of the molar value. Values belong to the compound of their own block, whether it stands above or below them.

Experiments:
Bos taurus [1] = species: Bos taurus; assay: Inhibition of bovine PDE4 using [3H]cAMP as substrate at 10 uM
Procedure, shortened: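 Enzyme was PDE4 isolated from the media layer of bovine aorta, run in the two-step activity assay at 1 μM cAMP.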

PBMC [2] = assay: Antiinflammatory activity in human PBMC assessed as inhibition of LPS-induced TNFalpha production after 24 hrs by ELISA; assay type: functional, cell-based
Mus musculus [3] = assay: Antiinflammatory activity in A/J mouse assessed as inhibition of LPS-induced airway resistance provoked by methacholine at 100 umol/kg, po administered 1 hr prior to LPS-challenge measured after 18 hrs relative to vehicle-treated control; assay type: functional
Mus musculus [4] = assay: Antiinflammatory activity in A/J mouse assessed as inhibition of neutrophil accumulation in bronchoalveolar space at 100 umol/kg, po administered 1 hr prior to LPS-challenge measured after 18 hrs relative to vehicle-treated control; assay type: functional; conditions: Lung
Mus musculus [5] = assay: Antiinflammatory activity in A/J mouse assessed as inhibition of leukocyte accumulation in bronchoalveolar space at 100 umol/kg, po administered 1 hr prior to LPS-challenge measured after 18 hrs relative to vehicle-treated control; assay type: functional; conditions: Lung
Mus musculus [6] = assay: Antiinflammatory activity in A/J mouse lung assessed as inhibition of LPS-induced IL6 production at 100 umol/kg, po administered 1 hr prior to LPS-challenge measured after 18 hrs relative to vehicle-treated control; assay type: functional
[7] = Inhibition of bovine PDE4 using [3H]cAMP as substrate; parameters: species or system Bos taurus
Mus musculus [8] = assay: Antiinflammatory activity in A/J mouse assessed as inhibition of LPS-induced airway elastance provoked by methacholine at 100 umol/kg, po administered 1 hr prior to LPS-challenge measured after 18 hrs relative to vehicle-treated control; assay type: functional
Mus musculus [9] = assay: Antiinflammatory activity in A/J mouse lung assessed as inhibition of LPS-induced TNFalpha production at 100 umol/kg, po administered 1 hr prior to LPS-challenge measured after 18 hrs relative to vehicle-treated control; assay type: functional
[10] = Inhibition of PDE6 at 10 uM
PBMC [11] = assay: Antiinflammatory activity in human PBMC assessed as inhibition of LPS-induced TNFalpha production at 10 uM after 24 hrs by ELISA relative to control; assay type: functional
[12] = target: cGMP-dependent 3',5'-cyclic phosphodiesterase (Homo sapiens, UniProt O00408); assay: Inhibition of human PDE2 using [3H]cAMP as substrate at 10 uM
Chain of cGMP-dependent 3',5'-cyclic phosphodiesterase (O00408 whole entry): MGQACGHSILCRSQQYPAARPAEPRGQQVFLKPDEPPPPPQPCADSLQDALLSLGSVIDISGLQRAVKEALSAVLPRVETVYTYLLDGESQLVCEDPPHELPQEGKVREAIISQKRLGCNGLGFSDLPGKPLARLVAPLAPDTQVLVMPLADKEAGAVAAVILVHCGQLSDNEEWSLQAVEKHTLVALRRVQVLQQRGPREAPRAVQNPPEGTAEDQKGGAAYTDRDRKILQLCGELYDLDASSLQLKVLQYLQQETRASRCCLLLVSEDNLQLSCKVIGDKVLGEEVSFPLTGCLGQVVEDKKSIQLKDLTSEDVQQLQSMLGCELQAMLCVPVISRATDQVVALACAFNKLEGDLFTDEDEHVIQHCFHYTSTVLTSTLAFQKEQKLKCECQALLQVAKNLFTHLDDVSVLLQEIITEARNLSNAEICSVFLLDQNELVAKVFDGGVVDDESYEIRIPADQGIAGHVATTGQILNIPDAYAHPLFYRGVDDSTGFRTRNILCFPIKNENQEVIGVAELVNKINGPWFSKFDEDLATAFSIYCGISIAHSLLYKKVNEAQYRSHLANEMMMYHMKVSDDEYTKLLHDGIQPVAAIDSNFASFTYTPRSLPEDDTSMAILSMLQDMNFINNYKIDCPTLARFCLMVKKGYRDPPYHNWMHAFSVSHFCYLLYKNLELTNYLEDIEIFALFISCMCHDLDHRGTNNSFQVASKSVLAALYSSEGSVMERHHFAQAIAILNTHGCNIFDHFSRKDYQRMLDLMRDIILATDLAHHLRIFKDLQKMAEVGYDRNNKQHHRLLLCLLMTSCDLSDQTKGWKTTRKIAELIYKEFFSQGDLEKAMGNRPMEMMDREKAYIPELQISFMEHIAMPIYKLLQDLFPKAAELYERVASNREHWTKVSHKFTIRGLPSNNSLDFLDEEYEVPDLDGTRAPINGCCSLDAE

Bos taurus [13] = species: Bos taurus; assay: Inhibition of bovine PDE5 using […] as substrate at 10 uM
[14] = Inhibition of bovine PDE3 using [3H]cAMP as substrate; parameters: species or system Bos taurus
Bos taurus [15] = species: Bos taurus; assay: Inhibition of bovine PDE1 using [3H]cAMP as substrate at 10 uM
[16] = target: 3',5'-cyclic-AMP phosphodiesterase 4D (Homo sapiens, UniProt Q08499); assay: Inhibition of human recombinant PDE4D
Chain of 3',5'-cyclic-AMP phosphodiesterase 4D (Q08499 whole entry): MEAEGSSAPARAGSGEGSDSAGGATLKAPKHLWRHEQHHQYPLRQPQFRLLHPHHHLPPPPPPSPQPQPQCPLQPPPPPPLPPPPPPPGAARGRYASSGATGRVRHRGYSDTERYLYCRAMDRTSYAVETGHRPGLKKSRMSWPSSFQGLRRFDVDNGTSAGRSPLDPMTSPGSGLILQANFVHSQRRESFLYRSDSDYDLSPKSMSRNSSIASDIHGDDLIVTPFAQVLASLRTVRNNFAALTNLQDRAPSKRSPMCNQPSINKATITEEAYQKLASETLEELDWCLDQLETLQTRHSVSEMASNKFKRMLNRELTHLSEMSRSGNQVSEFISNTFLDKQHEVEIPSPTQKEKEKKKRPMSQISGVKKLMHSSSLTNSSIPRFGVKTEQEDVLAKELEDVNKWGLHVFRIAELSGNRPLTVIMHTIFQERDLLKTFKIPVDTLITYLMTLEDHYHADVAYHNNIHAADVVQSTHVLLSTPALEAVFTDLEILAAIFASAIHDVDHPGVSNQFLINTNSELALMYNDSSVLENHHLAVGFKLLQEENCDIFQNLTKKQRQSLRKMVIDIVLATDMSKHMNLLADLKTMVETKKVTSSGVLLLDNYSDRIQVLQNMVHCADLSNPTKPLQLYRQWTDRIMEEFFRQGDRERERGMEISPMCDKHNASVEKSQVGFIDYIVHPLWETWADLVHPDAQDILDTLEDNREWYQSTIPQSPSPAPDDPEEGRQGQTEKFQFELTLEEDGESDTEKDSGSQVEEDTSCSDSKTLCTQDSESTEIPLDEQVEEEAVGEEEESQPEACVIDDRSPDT

inhibition (Bos taurus [1]): 7.7%
SMILES: COc1ccc(C(=O)N/N=C/c2c(C)nc3ccccn23)cc1OC

inhibition (Bos taurus [1]): 98%
pIC50 [7]: 6.72
SMILES: COc1ccc(/C=N/N(C)c2ncnc3ccccc23)cc1OC
pEC50 (PBMC [2]): 5.89
inhibition in vivo at 100 µmol/kg (Mus musculus [3]): 82%
inhibition in vivo at 100 µmol/kg (Mus musculus [4]): 49%
inhibition in vivo at 100 µmol/kg (Mus musculus [5]): 47%
inhibition in vivo at 100 µmol/kg (Mus musculus [6]): 86%
inhibition in vivo at 100 µmol/kg (Mus musculus [8]): 66%
inhibition in vivo at 100 µmol/kg (Mus musculus [9]): 70%

inhibition (Bos taurus [1]): 98.1%
inhibition [10]: 39.5%
inhibition [12]: 40.4%
inhibition (Bos taurus [13]): 29.1%
pIC50 [7]: 6.54
pIC50 [14]: 5.35
inhibition (Bos taurus [15]): 18.5%
SMILES: COc1cccc(C(=O)N(C)/N=C/c2ccc(OC)c(OC)c2)c1
pEC50 (PBMC [2]): 5.90
inhibition in vivo at 100 µmol/kg (Mus musculus [3]): 70%
inhibition in vivo at 100 µmol/kg (Mus musculus [4]): 77%
inhibition in vivo at 100 µmol/kg (Mus musculus [5]): 73%
inhibition in vivo at 100 µmol/kg (Mus musculus [6]): 38%
inhibition at 10 µM (PBMC [11]): 81%
inhibition in vivo at 100 µmol/kg (Mus musculus [8]): 69%
inhibition in vivo at 100 µmol/kg (Mus musculus [9]): 75%

inhibition (Bos taurus [1]): 97.1%
inhibition [10]: 31.2%
pIC50 [16]: 6.85
inhibition [12]: 23.5%
inhibition (Bos taurus [13]): 22.3%
pIC50 [14]: 4.71
inhibition (Bos taurus [15]): 6%
SMILES: COc1ccc(/C=N/N(C)C(=O)c2ccccc2)cc1OC
pEC50 (PBMC [2]): 5.76
inhibition in vivo at 100 µmol/kg (Mus musculus [3]): 58%
inhibition in vivo at 100 µmol/kg (Mus musculus [4]): 68%
inhibition in vivo at 100 µmol/kg (Mus musculus [5]): 73%
inhibition in vivo at 100 µmol/kg (Mus musculus [6]): 53%
inhibition at 10 µM (PBMC [11]): 91%
inhibition in vivo at 100 µmol/kg (Mus musculus [8]): 51%
inhibition in vivo at 100 µmol/kg (Mus musculus [9]): 46%

inhibition (Bos taurus [1]): 9.7%
SMILES: COc1ccc(C(=O)N/N=C/c2ccc(OC)c(OC)c2)cc1

inhibition (Bos taurus [1]): 10.5%
SMILES: COc1ccc(C(=O)N/N=C/c2ccc3c(c2)OCO3)cc1OC

inhibition (Bos taurus [1]): 81.2%
pIC50 [7]: 5.39
SMILES: COc1ccc(-c2nn(C(=O)c3ccccc3)c3ccccc23)cc1OC

inhibition (Bos taurus [1]): 97%
inhibition [10]: 34%
inhibition [12]: 26.6%
inhibition (Bos taurus [13]): 27.5%
pIC50 [7]: 6.82
pIC50 [14]: 5.17
inhibition (Bos taurus [15]): 17.7%
SMILES: COc1ccc(/C=N/N(C)C(=O)c2ccc(Cl)cc2)cc1OC
pEC50 (PBMC [2]): 5.99
inhibition in vivo at 100 µmol/kg (Mus musculus [3]): 33%
inhibition in vivo at 100 µmol/kg (Mus musculus [4]): 54%
inhibition in vivo at 100 µmol/kg (Mus musculus [5]): 69%
inhibition in vivo at 100 µmol/kg (Mus musculus [6]): 59%
inhibition at 10 µM (PBMC [11]): 88%
inhibition in vivo at 100 µmol/kg (Mus musculus [8]): 72%
inhibition in vivo at 100 µmol/kg (Mus musculus [9]): 54%

inhibition (Bos taurus [1]): 13.1%
SMILES: COc1ccc(/C=N/NC(=O)c2ccccc2)cc1OC

inhibition (Bos taurus [1]): 22.8%
SMILES: COc1ccc(C(=O)N(C)/N=C/c2ccccc2)cc1OC

inhibition (Bos taurus [1]): 27%
SMILES: COc1ccc(C(=O)N(C)/N=C/c2ccc(O)cc2)cc1OC

inhibition (Bos taurus [1]): 1.5%
SMILES: COc1ccc(C(=O)N/N=C/c2ccc(O)cc2)cc1OC

inhibition (Bos taurus [1]): 45.9%
SMILES: COc1ccc(/C=N/N(C)C(=O)c2c(C)nc3ccccn23)cc1OC

inhibition (Bos taurus [1]): 6.6%
SMILES: COc1ccc(/C=N/NC(=O)c2ccc(OC)c(OC)c2)cc1

inhibition (Bos taurus [1]): 16%
SMILES: COc1ccc(/C=N/NC(=O)c2ccc3c(c2)OCO3)cc1OC

inhibition (Bos taurus [1]): 6.4%
SMILES: COc1ccc(C(=O)N/N=C/c2ccc(Cl)cc2)cc1OC

inhibition (Bos taurus [1]): 10.7%
SMILES: COc1ccc(/C=N/NC(=O)c2ccc(OC)c(OC)c2)cc1OC

inhibition (Bos taurus [1]): 13.6%
SMILES: COc1ccc(/C=N/NC(=O)c2ccc(O)cc2)cc1OC

inhibition (Bos taurus [1]): 41.5%
SMILES: COc1ccc(/C=N/NC(=O)c2c(C)nc3ccccn23)cc1OC

inhibition (Bos taurus [1]): 19.8%
SMILES: COc1ccc(C(=O)N(C)/N=C/c2ccc3c(c2)OCO3)cc1OC

inhibition (Bos taurus [1]): 78.8%
pIC50 [7]: 5.28
SMILES: COc1ccc(C2=NNC(=O)c3ccccc3C2)cc1OC
inhibition at 10 µM (PBMC [11]): 14%

inhibition (Bos taurus [1]): 45.8%
SMILES: COc1ccc(/C=N/N(C)C(=O)c2ccc(OC)c(OC)c2)cc1

inhibition (Bos taurus [1]): 40.4%
SMILES: COc1ccc(C(=O)N(C)/N=C/c2ccc(Cl)cc2)cc1OC

SMILES: COc1ccc(/C=N/NC(=O)c2ccc(Cl)cc2)cc1OC
inhibition (Bos taurus [1]): 7.5%

inhibition (Bos taurus [1]): 5.8%
SMILES: COc1ccc(C(=O)N/N=C/c2ccccc2)cc1OC

inhibition (Bos taurus [1]): 76.5%
pIC50 [7]: 5.14
SMILES: COc1ccc(C2=NN(C)C(=O)c3ccccc3C2)cc1OC
inhibition at 10 µM (PBMC [11]): 20%
